Data from ChEMBL document CHEMBL3407438, “Discovery of potent, orally bioavailable, small-molecule inhibitors of WNT signaling from a cell-based pathway screen” (J Med Chem, 2015).
The source made the active and inactive calls. The rule behind the calls is not given here.

Columns and labels:
[1] = Inhibition of WNT signaling in human T-Rex HEK293 Tet-O cells harboring constitutively active deltaN-LRP6 after 4 days by luciferase reporter assay; type: cell-based; settings: HEK293, 96 h
Procedure, shortened: (§1)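 HEK293 T-Rex Tet-O cells stably carrying TCF-firefly luciferase-IRES-GFP reporter plus Tet-inducible cDNA (ΔN-LRP6, Dvl2, Axin-GID, ΔN-β-catenin or VP16-TCF4) introduced by FLP-FRT recombination; seeded from frozen at 40 000/well; day 3 compound added, eight concentrations 30 μM to 14 nM (final), with doxycycline hyclate; day 4 cells lysed, firefly luciferase luminescence read.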

[2] = Inhibition of WNT signaling in human 7dF3 cells preincubated at 20 uM for 2 hrs before beta-estradiol addition measured after 24 hrs by luciferase reporter assay; type: cell-based
[3] = Inhibition of WNT signaling in human T-Rex HEK293 Tet-O cells harboring Dvl2 after 4 days by luciferase reporter assay; type: cell-based; settings: HEK293, 96 h; procedure, shortened: as §1
[4] = Cytotoxicity against human 7dF3 cells; type: cell-based
[5] = Inhibition of WNT signaling in human T-Rex HEK293 Tet-O cells harboring dominant negative form of Axin GSK3beta-interacting domain after 4 days by luciferase reporter assay; type: cell-based; settings: HEK293, 96 h; procedure, shortened: as §1
Cytochrome P450 3A4 = Cytochrome P450 3A4 (Homo sapiens, UniProt P08684); assay: Inhibition of CYP3A4 (unknown origin); type: ADME
Cytochrome P450 3A4, sequence (P08684 whole entry): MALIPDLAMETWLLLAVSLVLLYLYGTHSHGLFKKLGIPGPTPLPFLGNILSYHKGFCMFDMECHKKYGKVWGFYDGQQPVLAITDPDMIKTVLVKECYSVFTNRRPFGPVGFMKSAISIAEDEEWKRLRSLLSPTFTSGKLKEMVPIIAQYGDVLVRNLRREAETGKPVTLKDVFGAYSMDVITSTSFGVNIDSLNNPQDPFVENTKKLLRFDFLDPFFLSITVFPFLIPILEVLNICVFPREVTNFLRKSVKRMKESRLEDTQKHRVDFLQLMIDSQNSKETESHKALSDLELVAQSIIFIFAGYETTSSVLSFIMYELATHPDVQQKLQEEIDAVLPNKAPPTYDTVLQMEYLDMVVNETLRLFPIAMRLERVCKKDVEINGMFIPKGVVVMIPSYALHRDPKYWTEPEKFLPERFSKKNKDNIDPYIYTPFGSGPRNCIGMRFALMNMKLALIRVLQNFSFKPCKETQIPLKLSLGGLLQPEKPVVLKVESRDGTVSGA

[6] = Inhibition of WNT signaling in human T-Rex HEK293 Tet-O cells harboring degradation resistant form of beta-catenin after 4 days by luciferase reporter assay; type: cell-based; settings: HEK293, 96 h; procedure, shortened: as §1
cells = type: cell-based; settings: Homo sapiens, 7dF3
[7] = Apparent permeability in human Caco2 cells after 2 hrs by LC-MS/MS analysis; type: ADME, cell-based, Caco-2; settings: caco-2, 2 h
Cytochrome P450 1A2 = target: T1, Cytochrome P450 1A2 (Homo sapiens, UniProt P05177); assay: Inhibition of CYP1A2 (unknown origin); type: ADME
T1 sequence (P05177 whole entry): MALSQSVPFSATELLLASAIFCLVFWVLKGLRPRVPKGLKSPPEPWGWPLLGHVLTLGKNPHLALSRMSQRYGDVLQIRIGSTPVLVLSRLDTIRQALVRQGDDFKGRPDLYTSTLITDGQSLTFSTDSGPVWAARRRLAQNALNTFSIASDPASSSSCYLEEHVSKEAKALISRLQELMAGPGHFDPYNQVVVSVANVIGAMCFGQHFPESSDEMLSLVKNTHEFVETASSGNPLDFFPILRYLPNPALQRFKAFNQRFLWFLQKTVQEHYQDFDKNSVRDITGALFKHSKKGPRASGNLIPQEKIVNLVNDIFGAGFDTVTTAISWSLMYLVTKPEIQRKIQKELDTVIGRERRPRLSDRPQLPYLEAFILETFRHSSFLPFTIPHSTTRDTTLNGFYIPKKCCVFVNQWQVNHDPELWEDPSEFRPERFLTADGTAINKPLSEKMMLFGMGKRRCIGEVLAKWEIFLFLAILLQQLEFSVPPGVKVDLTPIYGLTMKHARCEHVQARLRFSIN

[8] = Drug metabolism in mouse liver microsome at 10 uM after 30 mins by LC-MS analysis; type: ADME; settings: liver microsomes, read-out: Drug metabolism
[9] = Drug metabolism in human liver microsome at 10 uM after 30 mins by LC-MS analysis; type: ADME; settings: liver microsomes, read-out: Drug metabolism
Cytochrome P450 2C8 = target: T2, Cytochrome P450 2C8 (Homo sapiens, UniProt P10632); assay: Inhibition of CYP2C8 (unknown origin); type: ADME
T2 sequence (P10632 whole entry): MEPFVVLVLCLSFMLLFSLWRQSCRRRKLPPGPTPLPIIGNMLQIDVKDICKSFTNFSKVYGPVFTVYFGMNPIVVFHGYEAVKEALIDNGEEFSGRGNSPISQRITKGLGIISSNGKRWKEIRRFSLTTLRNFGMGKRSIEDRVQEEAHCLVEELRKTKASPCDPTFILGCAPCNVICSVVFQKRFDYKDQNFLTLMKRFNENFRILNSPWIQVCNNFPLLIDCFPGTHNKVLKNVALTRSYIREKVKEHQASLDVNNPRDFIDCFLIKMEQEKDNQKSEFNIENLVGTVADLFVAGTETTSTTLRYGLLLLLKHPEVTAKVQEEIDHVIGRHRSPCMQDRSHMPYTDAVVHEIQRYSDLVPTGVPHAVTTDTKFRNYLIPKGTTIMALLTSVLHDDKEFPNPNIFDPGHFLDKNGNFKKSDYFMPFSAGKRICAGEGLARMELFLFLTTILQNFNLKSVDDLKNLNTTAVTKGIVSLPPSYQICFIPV

[10] = target: Voltage-gated inwardly rectifying potassium channel KCNH2 (Homo sapiens, UniProt Q12809); assay: Inhibition of human ERG
Voltage-gated inwardly rectifying potassium channel KCNH2, sequence (Q12809 whole entry): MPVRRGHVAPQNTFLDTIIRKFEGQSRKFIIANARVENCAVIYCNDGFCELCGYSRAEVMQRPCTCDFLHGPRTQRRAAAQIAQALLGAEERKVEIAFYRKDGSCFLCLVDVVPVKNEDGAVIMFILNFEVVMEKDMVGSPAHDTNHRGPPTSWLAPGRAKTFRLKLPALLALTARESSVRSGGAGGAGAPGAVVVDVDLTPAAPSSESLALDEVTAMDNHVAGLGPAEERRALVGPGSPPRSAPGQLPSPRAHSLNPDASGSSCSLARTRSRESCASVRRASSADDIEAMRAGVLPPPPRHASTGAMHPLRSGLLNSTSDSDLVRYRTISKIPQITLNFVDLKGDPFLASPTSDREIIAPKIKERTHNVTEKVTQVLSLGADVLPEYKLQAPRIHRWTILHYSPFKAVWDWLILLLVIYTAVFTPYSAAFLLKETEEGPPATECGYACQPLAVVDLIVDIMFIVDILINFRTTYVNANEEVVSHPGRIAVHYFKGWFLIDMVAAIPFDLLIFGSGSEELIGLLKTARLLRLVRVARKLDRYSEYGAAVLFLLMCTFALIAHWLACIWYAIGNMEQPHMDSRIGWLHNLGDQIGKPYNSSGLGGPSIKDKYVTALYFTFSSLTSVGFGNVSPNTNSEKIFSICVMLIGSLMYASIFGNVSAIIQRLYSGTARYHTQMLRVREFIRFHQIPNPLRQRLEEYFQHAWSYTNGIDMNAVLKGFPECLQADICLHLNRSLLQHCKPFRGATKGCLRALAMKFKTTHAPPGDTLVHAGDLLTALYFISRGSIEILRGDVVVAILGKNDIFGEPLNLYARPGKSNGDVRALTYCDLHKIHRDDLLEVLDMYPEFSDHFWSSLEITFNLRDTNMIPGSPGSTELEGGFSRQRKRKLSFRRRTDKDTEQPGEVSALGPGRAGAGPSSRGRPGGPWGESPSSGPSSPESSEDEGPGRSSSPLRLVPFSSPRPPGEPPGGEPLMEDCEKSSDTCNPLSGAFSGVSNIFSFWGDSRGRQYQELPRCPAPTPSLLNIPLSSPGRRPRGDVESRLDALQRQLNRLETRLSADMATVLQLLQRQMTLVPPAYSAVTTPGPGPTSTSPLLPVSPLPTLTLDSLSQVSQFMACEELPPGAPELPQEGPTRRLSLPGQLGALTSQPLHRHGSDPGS

Cytochrome P450 2C19 = Cytochrome P450 2C19 (Homo sapiens, UniProt P33261); assay: Inhibition of CYP2C19 (unknown origin); type: ADME
Cytochrome P450 2C19, sequence (P33261 whole entry): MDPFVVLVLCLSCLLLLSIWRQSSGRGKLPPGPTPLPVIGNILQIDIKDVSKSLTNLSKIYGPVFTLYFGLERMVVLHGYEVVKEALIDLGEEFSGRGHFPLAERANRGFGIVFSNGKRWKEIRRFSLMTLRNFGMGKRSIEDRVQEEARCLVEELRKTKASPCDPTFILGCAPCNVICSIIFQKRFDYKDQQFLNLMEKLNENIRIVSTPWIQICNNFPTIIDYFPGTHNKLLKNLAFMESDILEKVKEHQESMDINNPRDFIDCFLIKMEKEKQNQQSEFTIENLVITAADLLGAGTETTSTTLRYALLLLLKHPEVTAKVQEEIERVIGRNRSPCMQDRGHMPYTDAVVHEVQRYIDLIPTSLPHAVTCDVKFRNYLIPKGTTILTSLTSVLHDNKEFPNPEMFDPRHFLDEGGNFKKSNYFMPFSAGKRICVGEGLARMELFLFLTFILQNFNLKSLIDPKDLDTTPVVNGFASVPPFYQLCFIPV

Cytochrome P450 2D6 = Cytochrome P450 2D6 (Homo sapiens, UniProt P10635); assay: Inhibition of CYP2D6 (unknown origin); type: ADME
Cytochrome P450 2D6, sequence (P10635 whole entry): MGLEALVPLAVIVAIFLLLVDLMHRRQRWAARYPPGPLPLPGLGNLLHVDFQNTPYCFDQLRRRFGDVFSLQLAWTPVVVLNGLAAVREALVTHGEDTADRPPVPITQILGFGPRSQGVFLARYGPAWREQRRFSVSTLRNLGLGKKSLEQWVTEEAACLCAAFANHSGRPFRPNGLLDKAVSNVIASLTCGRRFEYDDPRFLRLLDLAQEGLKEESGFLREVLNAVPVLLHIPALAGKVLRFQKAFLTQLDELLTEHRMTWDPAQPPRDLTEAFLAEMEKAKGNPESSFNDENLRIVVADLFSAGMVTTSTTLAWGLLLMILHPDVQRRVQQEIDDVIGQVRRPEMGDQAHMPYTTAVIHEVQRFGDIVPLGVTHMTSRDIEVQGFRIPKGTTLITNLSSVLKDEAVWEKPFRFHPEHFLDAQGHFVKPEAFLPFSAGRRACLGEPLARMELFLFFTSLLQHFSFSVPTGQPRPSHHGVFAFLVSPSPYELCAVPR

[11] = Inhibition of WNT signaling in human T-Rex HEK293 Tet-O cells harboring constitutively active VP16-TCF in absence of beta-catenin after 4 days by luciferase reporter assay; type: cell-based; settings: HEK293, 96 h; procedure, shortened: as §1
[12] = Aqueous solubility of the compound; type: physicochemical; settings: buffer
Cytochrome P450 2C9 = Cytochrome P450 2C9 (Homo sapiens, UniProt P11712); assay: Inhibition of CYP2C9 (unknown origin); type: ADME; settings: human
Cytochrome P450 2C9, sequence (P11712 whole entry): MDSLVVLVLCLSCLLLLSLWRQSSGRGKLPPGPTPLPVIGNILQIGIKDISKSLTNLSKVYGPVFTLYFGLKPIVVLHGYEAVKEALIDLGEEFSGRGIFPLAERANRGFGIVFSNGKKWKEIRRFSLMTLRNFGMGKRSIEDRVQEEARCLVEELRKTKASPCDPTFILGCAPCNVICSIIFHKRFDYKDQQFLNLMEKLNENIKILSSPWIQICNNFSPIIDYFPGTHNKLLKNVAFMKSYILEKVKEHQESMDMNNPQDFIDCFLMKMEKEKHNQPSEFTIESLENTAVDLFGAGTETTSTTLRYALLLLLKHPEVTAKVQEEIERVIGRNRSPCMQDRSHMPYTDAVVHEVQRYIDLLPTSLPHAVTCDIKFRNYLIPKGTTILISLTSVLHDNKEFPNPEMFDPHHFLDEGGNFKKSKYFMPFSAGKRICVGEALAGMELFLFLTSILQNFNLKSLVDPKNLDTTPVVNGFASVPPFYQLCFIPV

[13] = Dissociation constant, pKa of the compound; type: physicochemical

NC(=O)C1CCN(c2c(Cl)cncc2Cl)CC1
IC50 [1]: 910 nM
inhibition [2]: Active
IC50 [3]: 1200 nM
Activity [4]: Non-toxic
IC50 [5]: 1500 nM
IC50 (Cytochrome P450 3A4): 7000 nM
IC50 [6]: 2730 nM
IC50 (cells): 1760 nM
Papp [7]: 36 ×10⁻⁶ cm/s
inhibition (INH) (Cytochrome P450 1A2): Not Active
metabolised at 0.5 h, 10 µM [8]: 41%
metabolised at 0.5 h, 10 µM [9]: 22%
inhibition (INH) (Cytochrome P450 2C8): Not Active
IC50 [10]: > 10000 nM
inhibition (INH) (Cytochrome P450 2C19): Not Active
inhibition (INH) (Cytochrome P450 2D6): Not Active
IC50 [11]: 7610 nM
solubility [12]: > 1000 µg/mL
inhibition (INH) (Cytochrome P450 2C9): Not Active
pKa [13]: 3.5
